Assay [1] deals with Receptor-type tyrosine-protein kinase FLT3 (Homo sapiens) (UniProt P36888). In words: Inhibition of FLT3 at 10 uM by HTRF assay relative to control. In outline: (§1)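 HTRF kinase assay, one panel of kinases. Inhibitor stock 50 µM in 100% DMSO; tested at 10 µM. ATP and substrate at final levels near Km. Final buffer: 50 mM Hepes/NaOH pH 7.4, 40 µM Na3VO4, 0.005% Tween-20, 1 mM DTT, MnCl2 or MgCl2 at kinase-dependent levels. Started by adding ATP/substrate. Reaction run at room temperature, time varied by kinase. Detection mix in 50 mM Hepes pH 7.4, 0.1% BSA, 150 mM KF, incubated ≥1 h at room temperature. Activity expressed as % of uninhibited control; n=2.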
A general note: In TR-FRET formats the signal depends on donor and acceptor labels being close together.

The target of assay [2] is Vascular endothelial growth factor receptor 1 (Homo sapiens) (UniProt P17948). The assay can be described thus: Inhibition of FLT1 at 10 uM by HTRF assay relative to control. In outline:
as §1

Assay [3] has as its target T1, Ephrin type-B receptor 4 (Homo sapiens) (UniProt P54760).
T1 sequence (whole entry): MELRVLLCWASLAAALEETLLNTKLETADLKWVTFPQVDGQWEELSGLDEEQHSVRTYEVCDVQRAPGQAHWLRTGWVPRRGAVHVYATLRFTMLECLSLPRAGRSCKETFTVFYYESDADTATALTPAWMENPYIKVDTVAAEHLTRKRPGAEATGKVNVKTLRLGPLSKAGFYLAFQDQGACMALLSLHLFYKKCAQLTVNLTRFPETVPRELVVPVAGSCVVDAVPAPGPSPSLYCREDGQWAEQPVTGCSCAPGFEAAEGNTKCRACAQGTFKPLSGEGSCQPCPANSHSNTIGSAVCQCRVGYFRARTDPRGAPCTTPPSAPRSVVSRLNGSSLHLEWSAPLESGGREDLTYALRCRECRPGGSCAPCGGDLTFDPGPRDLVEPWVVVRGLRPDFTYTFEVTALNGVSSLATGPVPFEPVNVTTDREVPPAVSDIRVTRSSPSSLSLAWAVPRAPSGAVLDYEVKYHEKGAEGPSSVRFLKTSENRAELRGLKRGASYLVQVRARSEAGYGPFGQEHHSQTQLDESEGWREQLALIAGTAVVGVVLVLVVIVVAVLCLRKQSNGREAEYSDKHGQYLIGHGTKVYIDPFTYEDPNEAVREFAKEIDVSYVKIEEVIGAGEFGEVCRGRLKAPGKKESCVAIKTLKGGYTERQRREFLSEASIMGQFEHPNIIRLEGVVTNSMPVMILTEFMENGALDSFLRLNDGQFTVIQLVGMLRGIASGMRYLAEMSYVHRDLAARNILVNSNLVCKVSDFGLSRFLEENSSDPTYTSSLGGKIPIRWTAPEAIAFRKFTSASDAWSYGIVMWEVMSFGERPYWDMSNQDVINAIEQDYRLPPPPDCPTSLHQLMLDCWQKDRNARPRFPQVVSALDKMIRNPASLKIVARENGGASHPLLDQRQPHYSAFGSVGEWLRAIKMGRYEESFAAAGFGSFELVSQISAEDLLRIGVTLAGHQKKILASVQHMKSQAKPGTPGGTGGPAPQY
In words: Inhibition of EphB4 at 10 uM by HTRF assay relative to control. A digest of the protocol: as §1

The target in assay [4] is Epidermal growth factor receptor (Homo sapiens) (UniProt P00533). In words: Inhibition of EGFR at 10 uM by HTRF assay relative to control. In outline: as §1
Sequence of Epidermal growth factor receptor (Homo sapiens) (P00533 whole entry): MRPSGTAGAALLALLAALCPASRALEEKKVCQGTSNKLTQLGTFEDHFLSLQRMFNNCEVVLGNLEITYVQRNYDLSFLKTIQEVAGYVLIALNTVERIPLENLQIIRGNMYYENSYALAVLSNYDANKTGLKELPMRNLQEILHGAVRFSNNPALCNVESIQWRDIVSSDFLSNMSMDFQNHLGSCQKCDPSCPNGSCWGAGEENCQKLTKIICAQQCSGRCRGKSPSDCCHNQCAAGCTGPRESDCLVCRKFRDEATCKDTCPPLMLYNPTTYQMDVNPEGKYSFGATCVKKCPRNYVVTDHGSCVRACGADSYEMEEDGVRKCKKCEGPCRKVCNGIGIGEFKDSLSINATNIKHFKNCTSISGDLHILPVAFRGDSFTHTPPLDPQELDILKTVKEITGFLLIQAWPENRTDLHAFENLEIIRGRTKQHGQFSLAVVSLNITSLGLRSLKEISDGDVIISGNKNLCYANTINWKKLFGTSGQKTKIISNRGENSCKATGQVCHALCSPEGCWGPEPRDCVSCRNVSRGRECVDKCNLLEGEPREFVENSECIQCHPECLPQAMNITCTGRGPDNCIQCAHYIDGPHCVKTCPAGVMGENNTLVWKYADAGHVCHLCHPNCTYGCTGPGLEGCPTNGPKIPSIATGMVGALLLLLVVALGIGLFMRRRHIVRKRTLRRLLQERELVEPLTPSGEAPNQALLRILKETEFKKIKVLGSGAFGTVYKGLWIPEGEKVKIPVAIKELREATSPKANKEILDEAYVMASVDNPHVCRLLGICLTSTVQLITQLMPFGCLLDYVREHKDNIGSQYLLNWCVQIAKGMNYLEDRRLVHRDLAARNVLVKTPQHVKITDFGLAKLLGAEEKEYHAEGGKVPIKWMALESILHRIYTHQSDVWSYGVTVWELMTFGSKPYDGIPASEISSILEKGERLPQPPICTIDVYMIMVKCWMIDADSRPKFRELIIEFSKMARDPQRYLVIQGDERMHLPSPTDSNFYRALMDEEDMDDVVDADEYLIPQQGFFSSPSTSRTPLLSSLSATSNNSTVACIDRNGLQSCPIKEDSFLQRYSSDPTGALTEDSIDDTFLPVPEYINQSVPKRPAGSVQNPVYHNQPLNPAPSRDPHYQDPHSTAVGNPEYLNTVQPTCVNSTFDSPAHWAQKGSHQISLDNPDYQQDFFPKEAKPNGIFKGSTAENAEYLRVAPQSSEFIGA
Assay [5] concerns the target Mitogen-activated protein kinase 14 (Homo sapiens) (UniProt Q16539). In words: Inhibition of p38alpha at 10 uM by HTRF assay relative to control. A digest of the protocol:
as §1

The target in assay [6] is Mitogen-activated protein kinase 9 (Homo sapiens) (UniProt P45984). In words: Inhibition of JNK2 at 10 uM by HTRF assay relative to control. In outline:
as §1

Assay [7] has as its target MAP kinase-activated protein kinase 2 (Homo sapiens) (UniProt P49137). In words: Inhibition of MAPKAPK2 at 10 uM by HTRF assay relative to control. In outline:
as §1

Assay [8] concerns the target T2, Calcium/calmodulin-dependent protein kinase type IV (Homo sapiens) (UniProt Q16566).
T2 sequence (whole entry): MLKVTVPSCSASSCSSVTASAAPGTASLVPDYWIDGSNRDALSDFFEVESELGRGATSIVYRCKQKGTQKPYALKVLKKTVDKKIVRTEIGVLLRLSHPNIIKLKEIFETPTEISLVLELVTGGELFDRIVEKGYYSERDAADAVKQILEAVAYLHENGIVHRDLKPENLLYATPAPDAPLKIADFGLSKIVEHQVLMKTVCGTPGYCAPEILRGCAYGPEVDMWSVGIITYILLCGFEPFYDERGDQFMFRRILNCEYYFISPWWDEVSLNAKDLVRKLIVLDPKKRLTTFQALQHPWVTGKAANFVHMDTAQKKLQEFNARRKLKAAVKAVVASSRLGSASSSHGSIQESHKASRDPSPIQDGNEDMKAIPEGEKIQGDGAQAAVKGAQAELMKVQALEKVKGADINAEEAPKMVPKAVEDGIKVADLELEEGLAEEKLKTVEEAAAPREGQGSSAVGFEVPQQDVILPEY
The assay can be described thus: Inhibition of CaMK4 at 10 uM by HTRF assay relative to control. In outline:
as §1

Assay [9] addresses Calcium/calmodulin-dependent protein kinase type II subunit alpha (Homo sapiens) (UniProt Q9UQM7). In words: Inhibition of CaMK2alpha at 10 uM by HTRF assay relative to control. In outline:
as §1

Assay [10] concerns the target Protein kinase C gamma type (Homo sapiens) (UniProt P05129). The assay can be described thus: Inhibition of PKCgamma at 10 uM by HTRF assay relative to control. In outline: as §1
Assay [11] has as its target Protein kinase C alpha type (Homo sapiens) (UniProt P17252). In words: Inhibition of PKCalpha at 10 uM by HTRF assay relative to control. A digest of the protocol: as §1
The target of assay [12] is Focal adhesion kinase 1 (Homo sapiens) (UniProt Q05397). The assay can be described thus: Inhibition of FAK at 10 uM by HTRF assay relative to control. In outline: as §1
Assay [13] addresses Platelet-derived growth factor receptor beta (Homo sapiens) (UniProt P09619). In words: Inhibition of PDGFRbeta at 10 uM by HTRF assay relative to control. In outline:
as §1

In assay [14] the target is Vascular endothelial growth factor receptor 2 (Homo sapiens) (UniProt P35968). The assay can be described thus: Inhibition of KDR at 10 uM by HTRF assay relative to control. A digest of the protocol:
as §1

The target of assay [15] is 3-phosphoinositide-dependent protein kinase 1 (Homo sapiens) (UniProt O15530). In words: Inhibition of PDK1 at 10 uM by HTRF assay relative to control.
Sequence of 3-phosphoinositide-dependent protein kinase 1 (Homo sapiens) (O15530 whole entry, looked up): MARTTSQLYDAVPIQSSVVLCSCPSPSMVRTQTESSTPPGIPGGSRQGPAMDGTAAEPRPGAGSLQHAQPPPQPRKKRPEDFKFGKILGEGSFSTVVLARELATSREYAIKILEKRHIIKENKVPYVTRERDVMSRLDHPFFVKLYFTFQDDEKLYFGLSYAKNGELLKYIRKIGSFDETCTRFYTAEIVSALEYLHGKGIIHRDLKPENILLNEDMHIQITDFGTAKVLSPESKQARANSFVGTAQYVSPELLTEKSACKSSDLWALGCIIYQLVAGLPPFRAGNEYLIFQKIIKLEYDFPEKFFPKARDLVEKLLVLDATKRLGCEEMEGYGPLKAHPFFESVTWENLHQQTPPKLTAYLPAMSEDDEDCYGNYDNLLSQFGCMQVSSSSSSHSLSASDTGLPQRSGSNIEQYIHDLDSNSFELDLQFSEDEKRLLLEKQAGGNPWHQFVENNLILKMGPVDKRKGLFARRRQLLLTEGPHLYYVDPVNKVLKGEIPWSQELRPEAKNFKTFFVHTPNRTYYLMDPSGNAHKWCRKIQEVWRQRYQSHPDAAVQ

Sequence of Calcium/calmodulin-dependent protein kinase type II subunit alpha (Homo sapiens) (Q9UQM7 whole entry): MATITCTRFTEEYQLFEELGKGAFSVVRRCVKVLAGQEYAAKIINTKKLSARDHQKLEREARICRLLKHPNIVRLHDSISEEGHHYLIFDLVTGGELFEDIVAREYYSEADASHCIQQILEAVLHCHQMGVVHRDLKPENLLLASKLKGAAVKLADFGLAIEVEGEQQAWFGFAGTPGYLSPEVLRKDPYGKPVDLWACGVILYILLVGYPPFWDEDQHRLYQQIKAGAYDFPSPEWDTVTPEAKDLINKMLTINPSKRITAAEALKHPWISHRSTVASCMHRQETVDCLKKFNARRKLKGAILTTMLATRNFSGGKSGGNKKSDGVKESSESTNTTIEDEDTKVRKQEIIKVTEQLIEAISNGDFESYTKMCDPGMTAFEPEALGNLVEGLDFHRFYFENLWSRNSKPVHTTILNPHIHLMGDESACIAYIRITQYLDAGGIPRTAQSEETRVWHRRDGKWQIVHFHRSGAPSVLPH
Sequence of MAP kinase-activated protein kinase 2 (Homo sapiens) (P49137 whole entry, looked up): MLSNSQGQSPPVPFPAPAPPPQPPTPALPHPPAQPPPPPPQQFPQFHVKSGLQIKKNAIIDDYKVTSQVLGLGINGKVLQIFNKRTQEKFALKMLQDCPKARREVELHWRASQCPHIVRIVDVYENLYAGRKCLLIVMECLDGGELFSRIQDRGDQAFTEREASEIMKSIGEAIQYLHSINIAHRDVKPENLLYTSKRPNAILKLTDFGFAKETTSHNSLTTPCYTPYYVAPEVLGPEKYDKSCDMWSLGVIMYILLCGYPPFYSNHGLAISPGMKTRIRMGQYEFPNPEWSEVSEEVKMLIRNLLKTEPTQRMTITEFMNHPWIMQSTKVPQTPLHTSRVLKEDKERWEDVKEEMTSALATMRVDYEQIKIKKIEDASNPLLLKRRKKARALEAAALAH
Sequence of Mitogen-activated protein kinase 9 (Homo sapiens) (P45984 whole entry, looked up): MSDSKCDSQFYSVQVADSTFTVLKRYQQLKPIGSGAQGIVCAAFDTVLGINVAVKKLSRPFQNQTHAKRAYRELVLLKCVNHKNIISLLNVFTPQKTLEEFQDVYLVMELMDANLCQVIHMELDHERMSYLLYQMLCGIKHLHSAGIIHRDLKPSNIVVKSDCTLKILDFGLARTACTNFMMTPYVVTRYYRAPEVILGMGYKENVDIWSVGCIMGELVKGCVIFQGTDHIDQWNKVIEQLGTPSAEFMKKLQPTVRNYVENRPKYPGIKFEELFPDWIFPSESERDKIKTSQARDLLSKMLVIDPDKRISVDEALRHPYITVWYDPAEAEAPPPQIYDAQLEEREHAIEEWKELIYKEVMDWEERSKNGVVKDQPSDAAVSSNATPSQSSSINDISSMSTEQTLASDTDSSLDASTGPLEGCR
Sequence of Platelet-derived growth factor receptor beta (Homo sapiens) (P09619 whole entry): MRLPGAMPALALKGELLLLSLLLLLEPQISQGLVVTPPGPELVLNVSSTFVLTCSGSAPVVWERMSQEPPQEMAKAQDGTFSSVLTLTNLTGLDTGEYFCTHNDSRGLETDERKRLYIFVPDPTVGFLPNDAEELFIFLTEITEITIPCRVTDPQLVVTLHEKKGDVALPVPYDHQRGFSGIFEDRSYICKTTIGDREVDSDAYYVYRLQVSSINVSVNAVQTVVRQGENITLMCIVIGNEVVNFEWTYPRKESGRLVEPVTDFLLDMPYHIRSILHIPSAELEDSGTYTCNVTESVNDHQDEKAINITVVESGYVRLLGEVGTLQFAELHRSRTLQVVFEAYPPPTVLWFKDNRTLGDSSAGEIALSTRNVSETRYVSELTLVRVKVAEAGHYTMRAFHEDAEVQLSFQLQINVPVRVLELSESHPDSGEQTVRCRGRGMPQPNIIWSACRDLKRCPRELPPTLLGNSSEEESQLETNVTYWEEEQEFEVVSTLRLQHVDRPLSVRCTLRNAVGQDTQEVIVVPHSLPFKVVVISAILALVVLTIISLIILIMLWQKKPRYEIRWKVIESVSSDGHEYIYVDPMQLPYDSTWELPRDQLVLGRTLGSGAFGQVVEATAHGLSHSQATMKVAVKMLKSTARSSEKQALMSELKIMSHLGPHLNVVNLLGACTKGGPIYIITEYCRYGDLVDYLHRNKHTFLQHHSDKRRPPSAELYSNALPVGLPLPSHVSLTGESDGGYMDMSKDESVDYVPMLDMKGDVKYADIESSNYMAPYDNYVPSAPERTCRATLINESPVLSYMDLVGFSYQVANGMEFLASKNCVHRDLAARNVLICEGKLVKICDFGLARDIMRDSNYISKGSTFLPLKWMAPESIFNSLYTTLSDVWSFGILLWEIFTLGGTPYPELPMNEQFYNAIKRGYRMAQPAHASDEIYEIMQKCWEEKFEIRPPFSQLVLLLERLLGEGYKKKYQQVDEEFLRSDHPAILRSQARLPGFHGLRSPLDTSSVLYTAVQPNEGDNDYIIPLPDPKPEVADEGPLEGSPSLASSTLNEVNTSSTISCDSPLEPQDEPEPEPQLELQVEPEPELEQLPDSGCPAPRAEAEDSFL

Consider `Cc1cccc(Nc2nccc(Nc3cccc(C(=O)NCc4ccc(N(C)C)cc4)c3)n2)c1`, for which the inhibition (commonly the share of the control response that was lost under treatment) in [1] turned out to be 54%; in assay [2], 0%; in assay [3], 0%; in assay [4] it was 0%; in assay [5] it was 0%; in [6], 4%. The inhibition was 4% in assay [7]; 0% in [8]; 0% in assay [9]; 0% in assay [10]; 3% in assay [11]; 17% in [12]. For the same compound, the inhibition in assay [13] stood at 24%; in assay [14], 11%; in [15] it was 0%.
With `COC[C@@H]1CCCN1C(=O)[C@@H]1CCCN1c1cc(Nc2cccc(OC)c2)nc(N)n1`, the inhibition in assay [1] came to 0%; in [2], 3%; in assay [3] it was 0%; in [4], 2%; in assay [5], 8%; in [6], 2%. In addition, the inhibition in [7] turned out to be 2%; in assay [8], 0%; in [9] it was 0%; in assay [10] it was 0%; in [11] it was 5%; in assay [12], 2%. The inhibition was determined as 4% in assay [13], 4% in assay [14] and 0% in assay [15].
In the case of `Cc1cccc(Nc2cc(Nc3cccc(C(=O)N(CC(C)O)CC(C)O)c3)ncn2)c1` (stereo not given), the inhibition in assay [1] is 27%; in [2], 83%; in [3], 0%; in [4], 100%; in assay [5], 11%; in assay [6], 8%. Further, the inhibition was 0% in assay [7]; 0% in assay [8]; 0% in assay [9]; 1% in assay [10]; 1% in assay [11]; 20% in assay [12]. Further, the inhibition in [13] stood at 32%; in [14], 83%; in assay [15], 2%.
As for `O=C(NCc1ccncc1)c1cccc(Nc2cc(Nc3cccc(Br)c3)ncn2)c1`, the inhibition in assay [1] was found to be 35%; in [2], 32%; in [3] it was 0%; in assay [4] it was 100%; in assay [5], 37%; in assay [6], 38%. Besides, the inhibition in assay [7] was 0%; in [8] it was 0%; in assay [9] it was 0%; in assay [10], 0%; in assay [11], 2%; in assay [12] it was 12%. Besides, the inhibition in [13] was 26%; in assay [14] it was 22%; in assay [15], 4%.
Consider `COc1cccc(Nc2cc(Nc3cccc(C(=O)N(C)CCc4ccccn4)c3)nc(N)n2)c1`, for which the inhibition is 0% in assay [1]; 15% in [2]; 0% in assay [3]; 36% in [4]; 5% in assay [5]; 9% in assay [6]. Besides, the inhibition in [7] is 0%; in [8], 0%; in assay [9], 0%; in assay [10], 1%; in [11], 0%; in assay [12], 11%. Moreover, the inhibition in assay [13] was 3%; in assay [14], 7%; in assay [15], 4%.
`Nc1nc(N2CCOCC2)cc(N2CCC(C(=O)NCCc3ccc(O)cc3)CC2)n1`: the inhibition came out at 0% in assay [1]; 0% in assay [2]; 0% in assay [3]; 0% in assay [4]; 8% in assay [5]; 3% in assay [6]. The inhibition in assay [7] is 0%; in assay [8] it was 0%; in assay [9] it was 0%; in [10], 0%; in assay [11], 0%; in assay [12], 3%. The inhibition in assay [13] amounted to 0%; in [14], 7%; in assay [15], 0%.
Take `Cc1cccc(Oc2ccnc(N3CCC[C@H]3C(=O)NCc3cccnc3)n2)c1`: the inhibition in [1] amounted to 0%; in assay [2], 0%; in assay [3], 0%; in assay [4] it was 0%; in assay [5] it was 0%; in [6] it was 4%. For the same compound, the inhibition in assay [7] was 0%; in [8] it was 0%; in [9], 0%; in [10], 6%; in assay [11] it was 0%; in assay [12] it was 0%. In addition, the inhibition in [13] was determined as 11%; in [14], 4%; in assay [15], 0%.
On to `O=C(COc1ccccc1)N1CCN(c2nccc(Nc3ccc4ncsc4c3)n2)CC1`, for which the inhibition in assay [1] was found to be 0%; in [2], 3%; in [3] it was 0%; in assay [4], 81%; in assay [5], 7%; in assay [6], 44%. Further, the inhibition in assay [7] was determined as 0%; in assay [8], 0%; in [9], 0%; in [10], 14%; in assay [11], 0%; in assay [12] it was 15%. Further, the inhibition in assay [13] was determined as 30%; in assay [14], 35%; in [15], 0%.
For `Cc1cccc(Nc2nccc(Nc3cccc(C(=O)N(C)CCc4ccccn4)c3)n2)c1`, the inhibition in assay [1] worked out at 86%; in assay [2], 34%; in assay [3], 5%; in assay [4], 8%; in assay [5], 3%; in assay [6], 37%. For the same compound, the inhibition in [7] is 0%; in [8], 0%; in assay [9], 0%; in [10], 14%; in [11], 0%; in [12], 99%. Besides, the inhibition in assay [13] is 93%; in assay [14], 81%; in [15], 8%.
For the compound `Nc1nc(N2CCOCC2)cc(N2CCC(C(=O)NCc3cccs3)CC2)n1`, the inhibition was found to be 0% in assay [1]; 0% in assay [2]; 0% in [3]; 0% in [4]; 8% in [5]; 3% in [6]. The inhibition in assay [7] stood at 0%; in assay [8], 0%; in assay [9] it was 0%; in assay [10] it was 0%; in assay [11], 0%; in assay [12], 3%. Also, the inhibition in assay [13] came to 8%; in [14], 17%; in assay [15], 0%.
Consider `Clc1ccc2sc(CN3CCN(c4ncnc5c4CN(Cc4ccccc4)CC5)CC3)cc2c1`, for which the inhibition is 0% in assay [1]; 0% in assay [2]; 0% in assay [3]; 0% in [4]; 10% in assay [5]; 5% in [6]. Besides, the inhibition in assay [7] was determined as 1%; in assay [8], 0%; in assay [9], 0%; in assay [10], 2%; in [11] it was 8%; in assay [12], 1%. The inhibition was found to be 5% in assay [13], 11% in assay [14] and 3% in assay [15].
